Assay outcomes (PubChem)
A selection: hits, their analogues and other compounds. The true share with any hit is near 3.1%.
OX1R antag-1 – OX1R (human) antagonism; O43613; AID 485270; inhibition, % at 6.6 µM; 1.8% of 330,000 active; OX1R-expressing cells, FRET antagonist read-out; in the data active = inhibition mostly above about 38%, no sharp cut-off; inactive = mostly below about 40%;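 also: 0% = agonist challenge alone and 100% = reference antagonist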
GalR3 antag – human GalR3 antagonism; HEK293 GalR3-CNG cAMP membrane potential fluorescence; galR3 body fused to GalR1 C-terminus; AID 651719; inhibition, % at 3 µM; 0.44% of 360,000 active; O60755;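 active = inhibition above the screen-wide average plus 3 SD, cut at about 13% in these data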;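 also: forskolin and galanin both at EC90 stimulate the cells; cAMP rise reported by CNG channel membrane potential dye signal; 0% = forskolin plus galanin with DMSO and 100% = forskolin alone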
Target sequence (O60755 1-299 limits assumed): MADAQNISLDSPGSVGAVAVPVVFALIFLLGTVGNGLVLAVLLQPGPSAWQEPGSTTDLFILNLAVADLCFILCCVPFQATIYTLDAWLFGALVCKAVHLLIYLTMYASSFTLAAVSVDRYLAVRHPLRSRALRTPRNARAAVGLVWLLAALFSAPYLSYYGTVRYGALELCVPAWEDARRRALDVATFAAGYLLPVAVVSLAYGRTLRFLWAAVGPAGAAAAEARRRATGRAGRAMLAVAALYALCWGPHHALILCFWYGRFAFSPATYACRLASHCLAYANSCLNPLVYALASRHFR
OX1R antag-2 – blocks the human orexin 1 receptor; O43613; CHO/OX1R cells, Fluo-8 calcium fluorescence, orexin A; inhibition, % at 5 µM; 0.43% of 330,000 active;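 active = inhibition above its plate's threshold, mean inhibition of all tested compounds on the plate plus 3 SD, cut at about 37% in these data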;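 also: 0% = orexin A challenge wells and 100% = SB-334867-A antagonist wells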
CHO parental Ca – signal in parental CHO cells, OX1R antagonist counter-screen. parental CHO-K1, ATP-induced calcium, Fluo-8 fluorescence. inhibition, % at 5.6 µM. 0.63% of 330,000 active;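 active = inhibition above that plate's mean sample inhibition plus 3 SD, cut at about 26% in these data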;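 also: 0% = ATP-challenged DMSO wells and 100% = DMSO wells without ATP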
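test system = CHO parental line | reagent = ATP stimulus | measured by = intracellular calcium via Fluo-8 no-wash fluorescent dye | control set = ATP and no-ATP DMSO wells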
GPR7 antagonist – human neuropeptides B/W receptor 1 antagonism | P48145 | GPR7-expressing cells, fluorescence antagonist assay | inhibition, % at 4.4 µM | 1.1% of 290,000 active | AID 1861; in the data active = inhibition above about 16%, passing the limit was not always enough;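 also: cells stimulated with the agonist NPW; 0% = agonist with vehicle and 100% = vehicle without agonist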
Target sequence (P48145 whole entry, looked up): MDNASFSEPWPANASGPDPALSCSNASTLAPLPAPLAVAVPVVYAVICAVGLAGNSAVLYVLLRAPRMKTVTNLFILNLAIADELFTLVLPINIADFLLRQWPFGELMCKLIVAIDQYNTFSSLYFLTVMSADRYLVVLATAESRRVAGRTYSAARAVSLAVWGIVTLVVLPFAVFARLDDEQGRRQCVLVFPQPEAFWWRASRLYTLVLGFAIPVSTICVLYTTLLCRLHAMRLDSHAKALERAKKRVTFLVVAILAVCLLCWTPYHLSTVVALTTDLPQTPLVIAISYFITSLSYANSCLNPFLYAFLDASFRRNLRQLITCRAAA
OX1R Ca confirm – confirmation of human orexin 1 receptor antagonists | shares compounds with OX1R antag-2 | CHO/OX1R cells, orexin A calcium Fluo-8 fluorescence | inhibition, % at 5 µM | 38% of 1,100 active; in the data active = inhibition above about 29%;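 also: 0% = agonist challenge alone and 100% = reference antagonist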
CHO Ca counter – signal in parental CHO cells, OX1R antagonist counter-screen | parental CHO-K1, ATP-induced calcium, Fluo-8 fluorescence | inhibition, % at 5.6 µM | AID 492965 | shares compounds with OX1R antag-2 | 9.3% of 1,100 active;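 active = inhibition above a per-plate limit, the mean inhibition of that plate's test compounds plus 3 SD, cut at about 25% in these data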;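 also: 0% = ATP challenge with DMSO and 100% = DMSO without ATP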
OX1R HTRF confirm – confirmation of human orexin 1 receptor antagonists, HTRF format; shares compounds with OX1R antag-1; OX1R-expressing cells, HTRF antagonist assay; inhibition, % at 6.6 µM; 49% of 1,800 active; AID 492964; in the data active = inhibition above about 55%;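 also: CHO cells expressing OX1R stimulated with orexin A at about EC80; 0% = agonist challenge alone and 100% = reference antagonist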
CHO-K1 HTRF cnt – signal in parental CHO-K1 cells, OX1R antagonist counter-screen; shares compounds with OX1R antag-1; HTRF counterscreen; inhibition, % at 6.6 µM; 48% of 1,800 active; AID 493232; in the data active = inhibition above about 17%;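 also: 0% = agonist challenge with vehicle and 100% = vehicle alone without agonist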
* marks the source's active call; other numbers are inactive results; x = not tested or not shown.

SMILES | OX1R antag-1 | GalR3 antag | OX1R antag-2 | CHO parental Ca | GPR7 antagonist | OX1R Ca confirm | CHO Ca counter | OX1R HTRF confirm | CHO-K1 HTRF cnt
Cc1c(OCC(=O)N2CCC(C(=O)O)CC2)ccc2c1oc(=O)c1ccccc12 | 7.3 | -6.9 | -16.3 | -11.5 | -9.2 | x | x | x | x
Cc1ccccc1N(CC(=O)NC1CCCC1)C(=O)c1oc(C(C)(C)C)cc1C | 93.4* | x | 37.5 | -21.3 | 5.8 | 57.5* | -9.4 | 85.8* | 1.8
CCn1c(C)c(C)c2cc(C(=O)Nc3cccc(Cl)c3)ccc21 | 121.4* | -0.9 | 40.4 | 27.6 | -6.6 | -6.2 | -11.3 | 85.1* | 8.5
CNc1ccc(C(=O)OCC(=O)NC(=O)NC2CCCC2)cc1[N+](=O)[O-] | 9.0 | 0.1 | -6.1 | -7.2 | x | x | x | x | x
CC(=O)Nc1ccc(NC(=O)C(C)OC(=O)C(C)SCC(=O)Nc2ccc(F)cc2)cc1 (configuration not stated) | 89.0* | -2.6 | 27.7 | -4.0 | x | 45.8* | -2.0 | 86.8* | -0.6
Cc1c(NS(=O)(=O)c2cccc(C(=O)OCC(=O)N(C)C3CCCCC3)c2)c(=O)n(-c2ccccc2)n1C | 98.3* | -1.2 | 37.3* | -15.6 | -6.4 | 57.6* | -11.0 | 89.7* | -1.4
COC(=O)[C@@]12C[C@@H](CC(=O)NCC34CC5CC(CC(C5)C3)C4)C(=O)N(Cc3ccc4c(c3)OCO4)C1=CCC(C)(C)C2 | x | -7.8 | x | x | x | x | x | x | x
Cn1c(O)c(/C=C2\C=NN=C2c2ccccc2)sc1=S | 38.6* | 0.7 | 40.7* | -21.2 | 8.9 | 8.5 | -5.8 | 40.0 | 1.2
CCn1c(C)csc1=NC(=O)c1ccccc1O | 95.0* | -7.4 | 54.0* | -15.6 | -6.7 | 41.8* | 11.2 | 90.5* | 0.2
COc1ccc(CN(CC(O)COCc2ccccc2)S(=O)(=O)c2ccccc2Br)cc1OC (configuration not stated) | 46.2* | -6.8 | 54.6* | -11.4 | x | 20.7 | -16.2 | 68.1* | -2.4
CCn1c(=O)cc(OCC(=O)N(C)c2ccccc2F)c2ccccc21 | 20.1 | 3.0 | -13.5 | -5.3 | -5.0 | x | x | x | x
CCc1cc(C(=O)OCC(=O)N2CCC(c3ccccc3)=N2)sc1C | 80.1* | -3.7 | 54.3* | -7.1 | -34.0 | 78.1* | -4.3 | 91.6* | 1.6
CN(CC(=O)Nc1ccccc1Cl)C(=O)COC(=O)c1cccs1 | 14.8 | -1.9 | -10.7 | -1.3 | x | x | x | x | x
O=C(Nc1cccc(-c2nc3ccccc3s2)c1)c1ccc2c(c1)OCO2 | 86.7* | 3.2 | 44.2* | -18.9 | -2.8 | 25.3 | -6.3 | 94.1* | 14.6
COc1ccc(CNS(=O)(=O)c2cc(Br)ccc2Br)c(OC)c1 | x | -6.4 | x | x | x | x | x | x | x
CCOC(=O)c1cnc(SCc2nc(N)nc(Nc3ccccc3)n2)nc1N | 73.1* | -6.0 | 38.2 | -26.6 | -12.5 | 34.7* | -23.7 | 48.5 | 6.0
COc1ccccc1C1CC(c2ccc(F)cc2)Nc2ncnn21 (configuration not stated) | 17.8 | -5.7 | -12.9 | -3.9 | 14.9 | x | x | x | x
CCN(CC)c1ccc(/C=N/NC(=O)c2ccco2)c(O)c1 | 68.2* | -5.2 | 36.1* | 11.9 | -3.4 | 72.8* | 17.8 | 87.9* | 11.5
Cc1ccc2nc(-c3ccc(Cl)cc3)c(Cc3ccsc3)n2c1 | x | -3.5 | x | x | x | x | x | x | x
COc1cccc(C(NC(C)=O)c2nc(-c3ccccc3C)cs2)c1 (configuration not stated) | x | -7.8 | x | x | x | x | x | x | x
O=C(c1ccc(F)c(S(=O)(=O)N2CCOCC2)c1)N1CCc2ccccc21 | 20.8 | 0.7 | -7.1 | 1.6 | -2.1 | x | x | x | x
Cc1ccsc1/C=N/N=C1\C(=O)Nc2ccccc21 | 90.8* | 1.8 | 31.8 | -3.2 | -7.6 | 36.0* | 3.9 | 93.3* | 16.6
N#Cc1ccccc1NC(=O)CSC1=Nc2ccccc2C2CC=NN12 (configuration not stated) | 84.6* | -5.4 | 39.6 | -2.6 | 0.0 | 21.8 | -9.3 | 48.0 | 0.1
COc1ccccc1NS(=O)(=O)c1cccc(C(=O)N2CCCCCC2)c1 | x | -2.5 | x | x | x | x | x | x | x
Cc1sc(NC(=O)Cn2[nH]c(=O)c3ccccc3c2=O)nc1-c1ccccc1 | 74.4* | 0.0 | 38.6* | -9.8 | -3.1 | 42.6* | -4.1 | 75.9* | -0.4
SMILES | OX1R antag-1 | GalR3 antag | OX1R antag-2 | CHO parental Ca | GPR7 antagonist | OX1R Ca confirm | CHO Ca counter | OX1R HTRF confirm | CHO-K1 HTRF cnt
CCOC(=O)c1sc2nc(CC(C)C)c3c(c2c1N)CCC3 | 22.0 | 3.5 | -25.6 | -15.5 | 3.5 | x | x | x | x
O=C1NC[C@H](c2ccccc2)OC(=O)[C@H](Cc2ccc(F)cc2)C/C=C\C[C@H]1CC(=O)N(CCO)Cc1ccccc1 | 54.0* | -4.6 | 54.0* | -23.3 | x | 30.1* | 2.8 | 50.1 | 5.0
Oc1ccccc1C=NC(N=Cc1ccccc1O)c1ccccc1O (configuration not stated) | x | -4.8 | x | x | x | x | x | x | x
CC(C)[C@H](NC(=O)OC(C)(C)C)c1cc(C(=O)NCCO)c(N)s1 | x | -4.1 | x | x | x | x | x | x | x
Cc1cccc(-c2cc3nc(-c4ccccc4)cc(N4CCC5(CC4)OCCO5)n3n2)c1 | 63.7* | -5.0 | 47.3* | -24.5 | -6.0 | 25.0 | -7.5 | 69.5* | 5.4
CCn1c(Cn2nnc(-c3ccccc3)n2)nnc1SCC(=O)Nc1ccccc1 | 50.0* | 0.2 | 43.6 | -17.2 | -4.7 | 24.2 | -2.3 | 56.0* | 6.3
O=C(CS(=O)(=O)c1ccc(Cl)cc1)Nc1nccs1 | x | -6.9 | x | x | x | x | x | x | x
COc1ccc2sc(-c3ccc(S(C)(=O)=O)cc3)c(C#CCO)c2c1 | 59.3* | -4.0 | 64.7* | 10.3 | x | 20.8 | 0.7 | 60.4* | 13.2
Cc1cc(Oc2cccnc2)ccc1NC(=O)Cc1cn(C)c2ccccc12 | x | -5.6 | x | x | x | x | x | x | x
Cc1ccc(C(O)c2ncc(-c3ccc4ccccc4c3)[nH]2)c(C)c1 (configuration not stated) | x | 1.9 | x | x | x | x | x | x | x
CCN1C(=O)[C@H]2[C@@H](c3ccccc3)N[C@]3(CCCN(Cc4ccccc4)C3=O)[C@H]2C1=O | x | -5.0 | x | x | x | x | x | x | x
CCOc1ccccc1C(=O)Nc1ccc2nc3n(c(=O)c2c1)CCCCC3 | 91.1* | -3.4 | 94.1* | -24.5 | -1.0 | 79.1* | 0.5 | 92.9* | 10.9
O=C(O)CCSc1nc2ccccc2s1 | 6.3 | -5.9 | -6.1 | -6.5 | 8.5 | x | x | x | x
